A selection: hits, their analogues and other compounds. The true share with any hit is near 2.5%.
CHO parental Ca: counter-screen: ATP calcium response change in parental CHO cells. parental CHO-K1, ATP-induced calcium, Fluo-8 fluorescence. inhibition, % at 5.6 µM. 330,000 compounds, 0.63% hits. AID 463079;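 active = inhibition above that plate's mean sample inhibition plus 3 SD, cut at about 26% in these data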;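 note: 0% = ATP-challenged DMSO wells and 100% = DMSO wells without ATP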
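Test system: parental CHO cells; detection: calcium-sensitive Fluo-8 fluorescence; evaluation: percent inhibition of calcium signal; also added: ATP as calcium-mobilizing challenge; repeats: one well per compound; control set: ATP-challenged DMSO wells low, unchallenged DMSO wells high; compound: single nominal dose of 5.6 µM per compound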
zfTRPN1 agonist: agonists of zebrafish TRPN1 channel; HEK293 zebrafish TRPN1-YFP, Fluo-8 calcium fluorescence; 100% = response to 87 µM carbachol; AID 1424; 220,000 compounds, 0.18% hits; activation, % at 3 µM;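 active = activation above its plate's cutoff, the mean activation of test wells on that plate plus 3 SD, cut at about 19% in these data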;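 note: 0% = DMSO alone and 100% = 87 µM carbachol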
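System: zebrafish TRPN1-YFP in HEK293 cells / Dosing: 3 µM single point / Timing: dye loading 1 h at 37 °C, then 30 min room temperature / Signal: Fluo-8 calcium fluorescence, excitation 470-495 nm, emission 515-575 nm / Read-out basis: percent activation from peak over basal fluorescence ratio, control-normalized / Control set: high carbachol 87 µM, low DMSO alone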
OX1R antag-1: blocks the human orexin 1 receptor; O43613; CHO/OX1R cells, Fluo-8 calcium fluorescence, orexin A; inhibition, % at 5 µM; 330,000 compounds, 0.43% hits; AID 434989;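 active = inhibition above its plate's threshold, mean inhibition of all tested compounds on the plate plus 3 SD, cut at about 37% in these data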;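 note: 0% = orexin A challenge wells and 100% = SB-334867-A antagonist wells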
Target sequence (O43613 whole entry, looked up): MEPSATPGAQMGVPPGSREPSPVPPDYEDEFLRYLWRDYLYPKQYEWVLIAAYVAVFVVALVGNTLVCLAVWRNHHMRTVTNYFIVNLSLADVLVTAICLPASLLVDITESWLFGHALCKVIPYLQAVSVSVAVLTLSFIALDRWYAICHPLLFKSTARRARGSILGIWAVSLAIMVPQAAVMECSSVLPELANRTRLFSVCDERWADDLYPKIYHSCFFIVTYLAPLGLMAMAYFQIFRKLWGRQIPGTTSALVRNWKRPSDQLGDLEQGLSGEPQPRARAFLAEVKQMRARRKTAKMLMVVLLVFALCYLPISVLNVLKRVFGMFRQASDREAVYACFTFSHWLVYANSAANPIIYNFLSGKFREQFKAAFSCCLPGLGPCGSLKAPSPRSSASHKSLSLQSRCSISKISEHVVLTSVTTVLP
TRPML3 agonist: activates the human TRPML3 channel | Q8TDD5 | HEK293 TRPML3-YFP, Fluo-8 calcium fluorescence; 100% = the carbachol control signal | activation, % at 3 µM | 220,000 compounds, 0.29% hits | AID 1448;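 active = activation above its plate's cutoff, the mean activation of the plate's test wells plus 3 SD, cut at about 12% in these data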;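 note: 0% = DMSO only wells and 100% = carbachol wells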
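Test system – HEK293 line with stable expression of human TRPML3-YFP channel · Control set – carbachol 87 µM final as high control (100%), DMSO as low control (0%) · Signal – Fluo-8 calcium dye fluorescence, ex 470-495, em 515-575 nm · Incubation – 1-h 37 °C dye load, 5-s basal, 120-s post-compound reads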
OX1R antag-2: blocks the human orexin 1 receptor; OX1R-expressing cells, FRET antagonist read-out; inhibition, % at 6.6 µM; 330,000 compounds, 1.8% hits; in the data active = inhibition mostly above about 38%, no sharp cut-off; inactive = mostly below about 40%;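 note: 0% = agonist challenge alone and 100% = reference antagonist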
OX1R Fluo8 conf: OX1R (human) antagonism, confirmed. shares compounds with OX1R antag-1. CHO/OX1R cells, orexin A calcium Fluo-8 fluorescence. inhibition, % at 5 µM. 1,100 compounds, 38% hits. AID 492963; in the data active = inhibition above about 29%;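 note: 0% = agonist challenge alone and 100% = reference antagonist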
CHO Ca triplic: signal in parental CHO cells, OX1R antagonist counter-screen; shares compounds with OX1R antag-1; parental CHO-K1, ATP-induced calcium, Fluo-8 fluorescence; inhibition, % at 5.6 µM; 1,100 compounds, 9.3% hits; AID 492965;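 active = inhibition above a per-plate limit, the mean inhibition of that plate's test compounds plus 3 SD, cut at about 25% in these data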;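 note: 0% = ATP challenge with DMSO and 100% = DMSO without ATP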
Active calls of the source: *; x = not tested or not shown.

SMILES	CHO parental Ca	zfTRPN1 agonist	OX1R antag-1	TRPML3 agonist	OX1R antag-2	OX1R Fluo8 conf	CHO Ca triplic
CCCCN1C(=O)c2ccc(C(=O)OCC(=O)N3CCN(c4ccccc4)CC3)cc2C1=O	-24	x	-26	x	2	x	x
COc1n[nH]c(C(=O)Nc2cc(Cl)ccc2Cl)c1[N+](=O)[O-]	-18	-1	-1	0	26	x	x
COC(=O)c1ccc2c(c1)C(C)(C)C(/C=C/c1ccccc1O)=[N+]2C	21	9	33	9	31	57*	46*
CCc1nccn1S(=O)(=O)c1ccc2ccc(C)cc2c1	-11	0	56*	0	16	4	3
CSc1ccc(S(=O)(=O)NCC(=O)OCC(=O)N(C)CC(=O)Nc2ccccc2Cl)cc1[N+](=O)[O-]	-22	x	-35	x	41	x	x
COc1ccc(NS(=O)(=O)c2cccc(NC(=O)COc3ccccc3[N+](=O)[O-])c2)cc1	2	x	51*	x	19	18	9
O=C(COc1ccccc1[N+](=O)[O-])Nc1ccc(N2CCN(C(=O)c3cccs3)CC2)cc1	25	5	22	2	34	62*	36*
Cc1ccc(NC(=O)CN(C)S(=O)(=O)c2cccc3nsnc23)cc1	0	-2	-16	0	53	x	x
Cc1cc(C)nc(SCC(=O)Nc2ccc(N3CCOCC3)c(Cl)c2)n1	22	6	32	3	55	21	31*
NC(=O)c1cc(NC(=O)CCc2nc3ccccc3s2)cc(C(N)=O)c1	8	x	6	x	-2	x	x
CCOC(=O)c1ccc(/C=C2/C=C(c3ccccc3)N(c3ccc(Cl)c(C(=O)O)c3)C2=O)cc1	-5	3	-4	2	11	x	x
O=C(Nc1ccc2nc3n(c(=O)c2c1)CCCC3)c1cccc([N+](=O)[O-])c1	-16	0	-19	1	38	x	x
COc1ccc(C(=O)NNC(=S)NC(=O)c2cccs2)cc1	18	x	22	x	19	0	-3
O=C(COc1coc(CN2CCc3ccccc32)cc1=O)Nc1ccc([N+](=O)[O-])cc1	-7	x	-11	x	14	x	x
CCCc1ccc(C2C3=C(CC(C)(C)CC3=O)NC3=C2C(=O)c2ccccc23)cc1 (stereo not given)	-10	-2	66*	-1	29	25	-4
O=C(CN1CCC(c2nc3ccccc3s2)CC1)NCc1cccs1	4	9	52*	3	3	-5	-2
CCOC(=O)C1CCN(C(=O)c2ccc3c(c2)S(=O)(=O)c2ccccc2C3=O)CC1	-30	x	-42	x	32	x	x
CN(C)c1ccc(C(=O)/C=C/c2ccc(Br)cc2)cc1	-18	0	-29	0	17	x	x
CCNC(=O)C(=O)NCC(c1cccs1)S(=O)(=O)c1ccc(C)cc1 (stereo not given)	-15	x	-25	x	19	x	x
O=c1c2ccccc2oc2ccc(-c3ccc4[nH]ccc4c3)cc12	12	x	-15	x	54	x	x
NS(=O)(=O)c1ccc(CCNC(=O)COC(=O)CCc2c[nH]c3ccccc23)cc1	-9	x	32	x	12	15	-8
CCCC(=O)Nc1ccc(-c2nc3cc(C)c(C)cc3o2)cc1	0	2	45	1	13	6	9
CCOC(=O)c1csc(Nc2nc3ccc(F)cc3s2)n1	27	1	39	1	15	27	26*
CC(=O)n1cc([C@@H]2C=C(C(=O)NCc3ccccc3)O[C@H](OCc3ccc(CO)cc3)C2)c2ccccc21	7	x	41	x	23	17	1
Cc1cc(C)n2nc(SCC(=O)Nc3ccc(F)c(F)c3F)nc2n1	-7	x	-24	x	1	x	x
SMILES	CHO parental Ca	zfTRPN1 agonist	OX1R antag-1	TRPML3 agonist	OX1R antag-2	OX1R Fluo8 conf	CHO Ca triplic
O=C(COC(=O)c1ccccc1O)NCCc1c[nH]c2ccccc12	-18	x	14	x	3	x	x
Cc1cc(OCC(=O)N(C)C2CCCCC2)cc(C)c1Cl	9	-1	26	0	37	14	-5
CN(c1ccc(C(=O)Nc2ccc3c(c2)n(C)c(=O)n3C)cc1)S(C)(=O)=O	-5	x	-2	x	-1	x	x
CC(CC(=O)NCCc1ccc(S(N)(=O)=O)cc1)c1ccccc1 (stereo not given)	-5	x	-23	x	13	x	x
O=C(NCC(=O)N1CCCCCCC1)c1cccc([N+](=O)[O-])c1	-6	x	-17	x	19	x	x
O=C(Nc1ccc(OC(F)F)c(Cl)c1)c1cccc(OC(F)F)c1	8	0	53*	1	23	12	19
NC(=O)c1ccccc1NC(=O)CSc1nc2c(c(=O)[nH]1)CCCC2	-9	x	-11	x	15	x	x
CCN(CC(=O)Nc1ccc(NC(C)=O)cc1)C(=O)c1cccc2ccccc12	-16	x	-11	x	2	x	x
O=C(CNC(=O)c1ccc(Br)o1)NCc1ccccc1	0	x	-10	x	18	x	x
CS(=O)(=O)N(Cc1ccco1)CC(O)Cn1c2ccccc2c2ccccc21 (stereo not given)	9	1	51*	0	37	30*	-1
CNC(=S)/N=C/NOCc1ccc(Cl)cc1Cl	12	13	41*	7	29	20	19
CCCC/C(C)=N/NC(=O)CN(c1ccc(Br)cc1)S(=O)(=O)c1ccccc1	-35	0	-35	0	-1	x	x
O=C1NCC(c2ccccc2)C1C(=O)N/N=C\c1ccc(-c2ccc(Cl)c(Cl)c2)o1 (stereo not given)	8	-1	52*	-1	60	51*	3
CC(=O)Nc1ccc(S(=O)(=O)N(CCCN2CCOCC2)Cc2cccs2)cc1	-20	1	-1	0	5	x	x
Cc1ccc(C(=O)OCC(=O)Nc2c(C)n(C)n(-c3ccccc3)c2=O)cc1[N+](=O)[O-]	-1	2	-16	0	16	x	x
CCCC[n+]1ccn(C2=C([O-])c3ccccc3C(=O)/C2=N\S(=O)(=O)c2ccc(Br)cc2)c1	-15	-1	-21	0	20	x	x
COc1ccc(-n2nc([N+](=O)[O-])c(=NCCc3ccc(C)cc3)n2O)cc1	-22	-3	-41	0	34	x	x
COc1ccc(/C=C2\SC(=O)NC2=S)cc1OC	24	74*	42	43*	42	3	-2
CCCc1cc(=O)oc2cc(C)cc(OC(C)C(=O)NCc3ccncc3)c12 (stereo not given)	-29	x	-17	x	11	x	x
CC(=O)/C=C(\C)N=Nc1c(O)[nH]c2ccccc12	10	-2	-5	-1	54	x	x
COc1cccc(NC(=O)CN2C(=O)C(=O)N(C3CCCC3)C2=O)c1	-4	x	-11	x	2	x	x

Screening data from PubChem BioAssay.
